High-throughput results deposited in PubChem BioAssay by several laboratories.
Jurkat NFkB inh = inhibitors of the PMA/ionomycin-induced NF-kB reporter in Jurkat cells; PMA/ionomycin-induced NF-kB luciferase reporter, luminescence; inhibition, % at 4 µM; hit rate 0.53% among 330,000; AID 435003; in the data active = inhibition above about 50%
NR2E3 ag-1 = human photoreceptor-specific nuclear receptor agonism | Q9Y5X4 | CHO-S Gal4-NCOR/VP16-NR2E3 two-hybrid, luciferase | inhibition of corepressor binding, % at 3.98 µM | hit rate 0.35% among 360,000 | AID 602229;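 active = inhibition above the mean of all tested compounds plus 3 SD, cut at about 70% in these data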;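 note: higher means lower luciferase signal from less NR2E3 corepressor binding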
Target sequence (Q9Y5X4 whole entry, looked up, the tested form may be a part): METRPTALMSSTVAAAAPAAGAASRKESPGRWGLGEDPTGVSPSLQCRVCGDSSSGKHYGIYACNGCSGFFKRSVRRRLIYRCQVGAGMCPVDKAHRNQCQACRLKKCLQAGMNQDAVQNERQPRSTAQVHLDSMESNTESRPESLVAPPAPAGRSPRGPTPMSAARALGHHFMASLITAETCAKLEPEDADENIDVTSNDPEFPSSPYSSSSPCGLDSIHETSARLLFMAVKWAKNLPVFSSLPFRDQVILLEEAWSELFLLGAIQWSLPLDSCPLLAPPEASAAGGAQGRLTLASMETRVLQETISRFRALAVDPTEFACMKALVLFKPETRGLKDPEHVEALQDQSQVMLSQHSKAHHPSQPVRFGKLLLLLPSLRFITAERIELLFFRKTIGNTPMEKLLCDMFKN
miR122 inh = blocks miR-122 activity in Huh7 sensor cells; Huh7 miR-122 Renilla luciferase sensor, 48 h; neutral wells = 0, positive control = 100; hit rate 0.3% among 340,000; activation (reporter increase), % at 12.5 µM;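 active = mean replicate activation score at least 90 and every replicate individually at or above 90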;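 note: higher luciferase means less miR-122 activity so hits act as miR-122 inhibitors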
FGF22 binding = binders of recombinant human FGF22 by thermal shift. AID 651658. SYPRO orange fluorescence; percent of sucrose octasulfate shift, DMSO zero. hit rate 1.5% among 340,000. activity (Tm shift, normalised), % at 9.99 µM. Q9HCT0;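 active = mean Tm shift, scaled 0 neutral to 100 positive control, at about 1.3% or above, every replicate too, limit read from the data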
Target sequence (Q9HCT0 whole entry, looked up): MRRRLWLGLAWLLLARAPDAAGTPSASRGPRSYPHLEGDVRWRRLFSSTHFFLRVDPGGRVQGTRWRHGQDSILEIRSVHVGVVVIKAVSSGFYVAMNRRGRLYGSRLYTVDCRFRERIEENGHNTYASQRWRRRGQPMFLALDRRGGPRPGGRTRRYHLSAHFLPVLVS
697 NFkB inh = inhibitors of the PMA/ionomycin-induced NF-kB reporter in 697 B cells | 697 B-cell NF-kB luciferase reporter, 16 h | inhibition, % at 4 µM | hit rate 0.33% among 330,000 | AID 435022; in the data active = inhibition above about 35%
NR2E3 ag-2 = agonists of human nuclear receptor NR2E3; GST-NR2E3/biotin-RetCOR TR-FRET, 1536-well; inhibition of corepressor binding, % at 4.78 µM; hit rate 0.12% among 320,000;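 active = percent inhibition above the cutoff of mean plus 3 SD of all tested compounds, set per screening campaign, cut at about 20% in these data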
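System: GST-tagged NR2E3 plus biotinylated RetCOR corepressor; Buffer or medium: pH 7.5 Tris-based buffer; Probe or stimulus: RetCOR corepressor, biotinylated, 7 nM; Doses: compound at 4.8 µM, single dose; Schedule: 5 h incubation at 4 °C; Technique: time-resolved FRET; Evaluation: percent inhibition of TR-FRET ratio; Replication: one well per compound, singlicate testing.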
Large screens that a line does not name were inactive; [ ] = dose if it differs, or a comment. An excerpt weighted towards active compounds, which were near 2.2% of everything screened.

O=C(COC(=O)CNC(=O)c1ccccc1F)NCCNC(=O)COC(=O)CNC(=O)c1ccccc1F	none
Cc1ccc(S(=O)(=O)NC23CC4CC(CC(C4)C2)C3)cc1	miR122 inh 106
O=C(CN1CCCCCC1)N1c2ccccc2C=Cc2ccccc21	none (no result: FGF22 binding)
O=S(=O)(c1ccccc1F)N1CC[C@@H]2[C@H]1c1cc(-c3ccccc3F)ccc1N[C@@H]2CO	none (no result: Jurkat NFkB inh, NR2E3 ag-1, 697 NFkB inh, NR2E3 ag-2)
C[C@@H]1CN([C@H](C)CO)C(=O)c2cc(NC(=O)Cc3ccccc3)ccc2O[C@@H]1CN(C)S(=O)(=O)c1ccc(Cl)cc1	miR122 inh 99[16.7 µM] (no result: Jurkat NFkB inh, NR2E3 ag-1, 697 NFkB inh, NR2E3 ag-2)
Fc1ccc(-c2nc3c(-c4ccc(F)cc4)cnn3cc2CCN2CCOCC2)cc1	FGF22 binding 43
COc1ccc(CN2CCN(CC=C(C)C)C(CCO)C2)cc1Cn1cccn1 (configuration not stated)	FGF22 binding 44 (no result: miR122 inh)
CCCNC(=O)N1CCC2(CC1)CN(C(=O)c1ccccc1)[C@H](CO)c1[nH]c3cc(OC)ccc3c12	none (no result: Jurkat NFkB inh, NR2E3 ag-1, miR122 inh, 697 NFkB inh, NR2E3 ag-2)
C(=N\Nc1nc(-c2ccccc2)cs1)/c1ccco1	none (no result: FGF22 binding)
O=C(Nc1ccc2nn(-c3ccc(F)cc3)nc2c1)c1cccnc1	FGF22 binding 44
CCCCCCN1C=CC(=C2C(=O)c3ccccc3C2=O)C=C1	none
COCc1ccc(CN2CCc3c([nH]c4ccccc34)C2CC(C)C)o1 (configuration not stated)	FGF22 binding 43
Cc1ccc(NS(=O)(=O)c2cccc(C(=O)NC3CCN(Cc4ccccc4)CC3)c2)cc1	none (no result: Jurkat NFkB inh, miR122 inh, 697 NFkB inh, NR2E3 ag-2)
COc1ccccc1CN1C[C@H](C)[C@H](OC)CN(C)C(=O)c2ccc(NC(C)=O)cc2OC[C@@H]1C	none (no result: Jurkat NFkB inh, NR2E3 ag-1, 697 NFkB inh, NR2E3 ag-2)
CCCC#Cc1ccc2c(c1)O[C@H](CN(C)C(=O)c1cnccn1)[C@H](C)CN([C@@H](C)CO)S2(=O)=O	none (no result: Jurkat NFkB inh, NR2E3 ag-1, 697 NFkB inh, NR2E3 ag-2)
CC(=O)Nc1ccc(C(=O)NNC(=O)c2cccs2)cc1	FGF22 binding 44 (no result: miR122 inh)
CCc1ccc(-c2cc(C)no2)cc1S(=O)(=O)NCc1ccco1	miR122 inh 159
NC(=O)C[N+]1(CC#CC(O)(c2ccccc2)c2ccccc2)CCCC1	FGF22 binding 4.0
CSc1ccc(S(=O)(=O)Nc2ccc(F)cc2)cc1	miR122 inh 120 (no result: FGF22 binding)
CN(c1ccccc1)S(=O)(=O)c1ccc(NC(=O)c2ccc(-c3ccccc3)cc2)cc1	NR2E3 ag-1 82
CC(C)(C)S(=O)N1Cc2cc(C(=O)Nc3ccc(-c4ccccc4)cc3)nc(-c3cccc(-c4cccc(F)c4)c3)c2[C@@H]1CCO (some centres not stated)	none (no result: Jurkat NFkB inh, NR2E3 ag-1, miR122 inh, 697 NFkB inh, NR2E3 ag-2)
CN(C)C(=O)c1ccc(-c2ccccc2[C@H]2[C@@H](C#N)N(C(=O)C3CCC3)[C@@H]2CO)cc1	none (no result: Jurkat NFkB inh, NR2E3 ag-1, miR122 inh, 697 NFkB inh, NR2E3 ag-2)
COc1ccccc1CNC(=O)C[C@@H]1C=C[C@@H](NC(C)=O)[C@H](CO)O1	none (no result: Jurkat NFkB inh, NR2E3 ag-1, miR122 inh, 697 NFkB inh, NR2E3 ag-2)
Cc1noc(C)c1S(=O)(=O)Nc1ccc2c(c1)C(=O)N([C@@H](C)CO)C[C@@H](C)[C@H](CN(C)C(=O)Nc1ccc3c(c1)OCO3)OCCCC[C@H](C)O2	none (no result: Jurkat NFkB inh, NR2E3 ag-1, 697 NFkB inh, NR2E3 ag-2)
O=C(Oc1ccc(Br)cc1)c1n[nH]c(=O)c2ccccc12	FGF22 binding 43
CON(C)C(=O)[C@H]1C[C@@H]2[C@H](C[C@@H](c3ccccc3)[C@H]1C)N(c1ccc(F)cc1)C(=O)N2CCCOc1ccccc1	none (no result: Jurkat NFkB inh, NR2E3 ag-1, miR122 inh, 697 NFkB inh, NR2E3 ag-2)
O=C(CN1CCCC1)N1c2ccccc2C=Cc2ccccc21	FGF22 binding 43 (no result: miR122 inh)
CN(C)CC(=O)Nc1ccc2c(c1)[C@@H]1C[C@@H](CC(=O)NCc3ccccc3F)O[C@H](CO)[C@@H]1O2	none (no result: Jurkat NFkB inh, NR2E3 ag-1, 697 NFkB inh, NR2E3 ag-2)
Cc1ccc(C=NNc2nc3c([nH]2)c(=O)n(C)c(=O)n3C)cc1	FGF22 binding 44 (no result: Jurkat NFkB inh, miR122 inh, 697 NFkB inh, NR2E3 ag-2)
O=C(C[C@H]1CC[C@@H](NS(=O)(=O)c2ccc(F)cc2)[C@@H](CO)O1)NC1CCC1	none (no result: Jurkat NFkB inh, NR2E3 ag-1, miR122 inh, 697 NFkB inh, NR2E3 ag-2)
CCOc1ccccc1C(=O)N[C@H](C(=O)NCc1ccccc1)C(C)C	FGF22 binding 43 (no result: miR122 inh)
O=C(O)c1ccc(NS(=O)(=O)c2cccc3cccnc23)cc1	none
COc1ccc(C(C)(C)C)cc1NS(=O)(=O)c1cccc2cccnc12	miR122 inh 117 (no result: NR2E3 ag-2)
O=C(C[C@H]1C[C@@H]2c3cc(NC(=O)C4CCOCC4)ccc3O[C@@H]2[C@@H](CO)O1)NCc1ccccc1F	none (no result: Jurkat NFkB inh, NR2E3 ag-1, 697 NFkB inh, NR2E3 ag-2)
C[C@@H]1CN([C@H](C)CO)C(=O)Cc2cc(N(C)C)ccc2O[C@@H]1CN(C)C(=O)Nc1ccc(F)cc1	none (no result: Jurkat NFkB inh, NR2E3 ag-1, 697 NFkB inh, NR2E3 ag-2)
